Compound activity deposited in PubChem by several laboratories.
E coli WT exp: E. coli BW25113 growth inhibition, expanded screen; OD600 absorbance; growth inhibition, % at 100 µM; 98,000 compounds, 0.15% hits; AID 710;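 active = growth inhibition above about 50% at one test dose, limit read from the data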;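 also: growth measured after 20 h incubation at 37 °C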
PTK2B oligo ant: blocks oligomerization of human Pyk2 in cells; Q293 cells, Pyk2 FERM NanoBiT luminescence; stronger effect = lower value; z-score (the deposit names both 25 µM and 10 µM); 99,000 compounds, 0.83% hits; AID 1347419;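 active = Z-score of -3 or lower, scaled per plate to the spread of control and sample wells; inactive = z-score above -3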;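 also: negative z-score means lost luminescence so less FERM oligomerization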
Target sequence (Q14289 whole entry, looked up): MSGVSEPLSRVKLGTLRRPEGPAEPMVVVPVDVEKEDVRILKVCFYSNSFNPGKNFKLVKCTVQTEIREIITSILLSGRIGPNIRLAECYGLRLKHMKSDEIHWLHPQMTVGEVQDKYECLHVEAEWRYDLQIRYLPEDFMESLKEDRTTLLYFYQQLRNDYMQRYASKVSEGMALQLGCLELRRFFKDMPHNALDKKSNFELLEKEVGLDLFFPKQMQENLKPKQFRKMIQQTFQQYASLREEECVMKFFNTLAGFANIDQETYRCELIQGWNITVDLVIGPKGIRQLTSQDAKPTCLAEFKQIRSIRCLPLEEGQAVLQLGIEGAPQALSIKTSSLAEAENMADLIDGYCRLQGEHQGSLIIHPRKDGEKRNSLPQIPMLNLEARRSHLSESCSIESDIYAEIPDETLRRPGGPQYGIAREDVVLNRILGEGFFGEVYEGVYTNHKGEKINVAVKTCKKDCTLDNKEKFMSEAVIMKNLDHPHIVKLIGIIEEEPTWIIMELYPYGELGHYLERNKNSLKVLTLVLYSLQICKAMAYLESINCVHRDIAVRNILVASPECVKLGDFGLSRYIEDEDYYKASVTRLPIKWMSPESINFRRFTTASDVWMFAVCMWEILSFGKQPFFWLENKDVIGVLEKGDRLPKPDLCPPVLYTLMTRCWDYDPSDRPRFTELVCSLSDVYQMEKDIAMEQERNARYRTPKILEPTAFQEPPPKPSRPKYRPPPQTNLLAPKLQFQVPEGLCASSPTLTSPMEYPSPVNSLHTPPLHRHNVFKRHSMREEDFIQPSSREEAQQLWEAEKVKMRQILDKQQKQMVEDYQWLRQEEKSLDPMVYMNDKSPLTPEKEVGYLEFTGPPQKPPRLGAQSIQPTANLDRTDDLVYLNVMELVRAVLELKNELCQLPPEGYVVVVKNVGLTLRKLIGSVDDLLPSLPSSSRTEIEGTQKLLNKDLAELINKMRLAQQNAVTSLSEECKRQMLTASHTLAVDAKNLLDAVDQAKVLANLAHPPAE
PostGolgi yeast: growth inhibition of a yeast mutant, post-Golgi transport screen; post-Golgi transport phenotypic cell assay; inhibition, % at 10 µM; 98,000 compounds, 0.9% hits;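 also: yeast cells grown in 1536-well plates; yeast grown about 18 h at 30C before absorbance read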
Candida biofilm: kills Candida albicans biofilms | 85,000 compounds, 0.14% hits | inhibition, % at 6 µM | C. albicans biofilm + clotrimazole, Alamar Blue | AID 834;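 active = inhibition above 20%; inactive = inhibition below 20%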;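 also: preformed 24 hr biofilms exposed to compound for 48 hr; 0% = biofilm without compound and 100% = blank killed by clotrimazole plus chlorhexidine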
tolC growth inh: E. coli tolC mutant growth inhibition; E. coli BW25113 tolC mutant growth, OD615; AID 573; growth inhibition, % at 10 µM (by protocol); 65,000 compounds, 2.2% hits;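 active = growth inhibition at or above a cutoff equal to the mean over every tested compound plus 3 SD, cut at about 60% in these data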;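 also: growth measured after 20 h incubation at 37 °C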
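Material: E. coli BW25113 ΔtolC::kan, tolC deletion mutant strain. Measure: percent growth inhibition. Schedule: 37 °C, 20 h exposure. Doses: single-point testing at 10 µM. Signal: A615 absorbance measurement. Buffer or medium: kanamycin-containing LB broth (50 µg/mL).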
PostGolgi ctrl: inhibits growth of the yeast control strain; efflux-deficient yeast background strain, growth absorbance A615, 16 h; inhibition, % at 10 µM; 98,000 compounds, 5% hits; AID 738
Starred values were filed as active, the others as inactive. In the library only some 6.5% were active in any assay of this set; here they are far more common. Rule as the data show it, unless noted: active = inhibition above about 30%; inactive = the rest.

Screening Brc1ccccc1Cn1c(-c2cncs2)nc2ccccc21 returned E coli WT exp -1, PostGolgi yeast 8, Candida biofilm 8, tolC growth inh 62* and PostGolgi ctrl 63*.
For CCCCSc1nnc(-c2cc(Br)ccc2N)c(=O)[nH]1 the results were E coli WT exp 1, PTK2B oligo ant -0.53, PostGolgi yeast 8, Candida biofilm -2, tolC growth inh 39 and PostGolgi ctrl 36*.
For O=S(=O)(NCc1cc(-c2ccccc2Cl)no1)c1ccc(Cl)cc1 the results were E coli WT exp 0, PTK2B oligo ant 0.52, PostGolgi yeast 5 and PostGolgi ctrl 24.
Screening O=C1CN(C(=O)c2ccc(Br)o2)C(c2ccccc2)c2cc(Br)ccc2N1 (stereo not drawn) returned E coli WT exp -7, PostGolgi yeast -12, Candida biofilm -3, tolC growth inh 20 and PostGolgi ctrl 22.
`Cc1nn(Cc2c(F)c(F)c(F)c(F)c2F)c(C)c1NC(=O)c1ccc(COc2ccccc2Cl)o1` gave E coli WT exp -16, PTK2B oligo ant -0.46, PostGolgi yeast -4 and PostGolgi ctrl 80*.
CC12CCC(C(=O)Nc3ncc([N+](=O)[O-])s3)(OC1=O)C2(C)C (stereo not drawn) was read as E coli WT exp -3, PTK2B oligo ant 1.8, PostGolgi yeast -3, Candida biofilm 11 and PostGolgi ctrl 14.
Screening O=C(CCNc1ccc(F)c(Cl)c1)c1ccco1 returned E coli WT exp 19, PTK2B oligo ant -0.02, PostGolgi yeast -8, tolC growth inh 8 and PostGolgi ctrl 0.
Screening O=S(=O)(c1ccccc1)c1cnn2c(C(F)(F)F)cc(-c3ccccc3)nc12 returned E coli WT exp -10, PTK2B oligo ant 1.2, PostGolgi yeast 15 and PostGolgi ctrl 1.
CCCCOc1ccc(CNC(=S)N/N=C/c2ccc(OC)c(OC)c2)cc1 was read as E coli WT exp -14, PTK2B oligo ant 0.64, PostGolgi yeast -6 and PostGolgi ctrl 33*.
O=C(NC(C(=O)c1ccccc1)N1CCOCC1)c1cccs1 (stereo not drawn) was read as E coli WT exp 3, PTK2B oligo ant 0.34, PostGolgi yeast 5, Candida biofilm 7, tolC growth inh -9 and PostGolgi ctrl 33*.
For CC(Oc1ccc(Cl)cc1Cl)C(=O)Nc1ccc2oc(-c3ccncc3)nc2c1 (stereo not drawn) the results were E coli WT exp -2, PTK2B oligo ant -3.2*, PostGolgi yeast -2, Candida biofilm 9, tolC growth inh 48 and PostGolgi ctrl 9.
`N#CCSc1nc2c(c(C3CC=CCC3)c1C#N)CCC2` (stereo not drawn) gave E coli WT exp -9, PTK2B oligo ant -1.7, PostGolgi yeast 5, Candida biofilm 0, tolC growth inh 67* and PostGolgi ctrl 27.
For C(=N\N1CCN(C2c3ccccc3-c3ccccc32)CC1)/c1ccccn1 the results were E coli WT exp -11, PTK2B oligo ant -0.18, PostGolgi yeast -9 and PostGolgi ctrl 31*.
O=C(N/N=C/c1cccc(Oc2ccccc2)c1)c1cccc(Br)c1 was read as E coli WT exp -29, PTK2B oligo ant -1.1, PostGolgi yeast 1 and PostGolgi ctrl 31*.
O=C(CN1CCC(NC(=O)Cc2ccccc2)CC1)Nc1cccc2ccccc12 was read as E coli WT exp -1, PTK2B oligo ant -0.47, PostGolgi yeast -26 and PostGolgi ctrl -2.
For CC(C)(C)n1nnnc1C(c1cccs1)N(Cc1cccnc1)Cc1ccccc1Cl (stereo not drawn) the results were E coli WT exp -7, PTK2B oligo ant -1.4, PostGolgi yeast -6, Candida biofilm 6 and PostGolgi ctrl 27.
For O=C(Nc1ccccc1Cl)c1cc(S(=O)(=O)N2CCOCC2)cs1 the results were E coli WT exp -1, PTK2B oligo ant 0.77, PostGolgi yeast 1, Candida biofilm -3 and PostGolgi ctrl 31*.
Screening CN1/C(=C/C2CC(=O)NC2=O)C(C)(C)c2ccccc21 (stereo not drawn) returned E coli WT exp -6, PTK2B oligo ant 0.12, PostGolgi yeast 45*, Candida biofilm 3 and PostGolgi ctrl 0.
CCN1CCN(C(=S)c2ccc(Br)cc2)CC1 was read as E coli WT exp 10, PTK2B oligo ant -0.56, PostGolgi yeast -4 and PostGolgi ctrl 10.
CCCOc1cc(CN2CCCCC2)cc(C(C)=O)c1 was read as E coli WT exp -2, PTK2B oligo ant 0.9, PostGolgi yeast -2, Candida biofilm 0, tolC growth inh 21 and PostGolgi ctrl 2.
`Cc1ccc(OCc2nc(C#N)c(NCc3ccco3)o2)cc1` gave E coli WT exp 14, PTK2B oligo ant -0.32, PostGolgi yeast 1, Candida biofilm 5, tolC growth inh 26 and PostGolgi ctrl 27.
O=C1N=C(N2CCOCC2)S/C1=C1\C(=O)N(Cc2ccccc2)c2ccccc21 was read as PTK2B oligo ant -0.5, Candida biofilm -2 and tolC growth inh -17.
`CCC(C)NC(=O)C1CCN(S(=O)(=O)N2CCCC2)CC1` (stereo not drawn) gave E coli WT exp 3, PTK2B oligo ant 0.91, PostGolgi yeast -10, Candida biofilm 3, tolC growth inh -19 and PostGolgi ctrl 31*.
For CCCCNc1c2c3c(cccc3n(C)c1=O)C(=O)c1ccccc1-2 the results were E coli WT exp -26, PTK2B oligo ant -2.7, PostGolgi yeast 2, Candida biofilm 6 and PostGolgi ctrl 58*.
`COc1ccc(NC(=O)C2CCCN(S(=O)(=O)c3ccc(C)cc3)C2)cc1OC` (stereo not drawn) gave PTK2B oligo ant -0.27 and tolC growth inh 19.
`CCOC(=O)c1nnc2c(Br)c(-c3ccccc3)nn2c1C` gave PTK2B oligo ant -0.36 and Candida biofilm 3.
Screening CC1CN(c2nc3c(c(=O)n(Cc4ccc(Cl)c(Cl)c4)c(=O)n3C)n2C)CC(C)O1 (stereo not drawn) returned E coli WT exp -1, PTK2B oligo ant -0.52, PostGolgi yeast 6, Candida biofilm -7, tolC growth inh 87* and PostGolgi ctrl 28.
`CN1CCN(CC(=O)N(Cc2c(C#N)c3ccccc3n2C)c2ccccc2)CC1` gave E coli WT exp 0, PTK2B oligo ant -0.09, PostGolgi yeast 1, Candida biofilm 10, tolC growth inh 2 and PostGolgi ctrl 34*.
COc1ccccc1CN(Cc1nc2ccccc2c(=O)[nH]1)S(=O)(=O)c1ccc2ccccc2c1 was read as PTK2B oligo ant -3* and Candida biofilm 0.
`Cc1ccc2c(c1)c1c3n2CCN(C(=O)C2CC2)C3CCC1` (stereo not drawn) gave E coli WT exp 5, PostGolgi yeast 9, Candida biofilm 13, tolC growth inh 40 and PostGolgi ctrl 26.
O=S(=O)(c1ccc2c(c1)OCCO2)N(Cc1ccc(F)cc1)Cc1nnc(-c2cccs2)o1 was read as E coli WT exp -11, PTK2B oligo ant -1.6, PostGolgi yeast -4, Candida biofilm 11, tolC growth inh 33 and PostGolgi ctrl 35*.
For COC(=O)c1ccc(OC)c(CSc2nnc(COc3ccccc3)o2)c1 the results were E coli WT exp 1, PTK2B oligo ant -2.1, PostGolgi yeast 10, Candida biofilm 4, tolC growth inh 62* and PostGolgi ctrl 13.
